According to paper PMC11522000 (Nature Microbiology, 2024):
≈ marks a conversion by molar mass, not a printed value.

Columns and labels:
C. parvum [1] = assay: Host cell invasion assay; type: cell-based, Cryptosporidium parvum; conditions: HCT-8, 3 h; EDI048 and KDU731 20 µM, wiskostatin 11.3 µM
Method in brief: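 HCT-8 monolayers were 95–100% confluent. Compounds were added at twice the final concentration 1 h before infection with 50,000 primed oocysts per well. Plates were kept 3 h at 37 °C, 5% CO2, then washed with PBS-0.1% Tween 20, fixed in 4% PFA for 15 min at room temperature, permeabilized with 0.25% Triton X-100 and blocked in 4% BSA. Vacuoles were stained with fluorescein-VVL and nuclei with Hoechst, then imaged.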

C. parvum [2] = assay: Mouse efficacy study; type: in vivo, C57BL/6 IFN-γ-knockout mice; conditions: oral 10 mg kg^−1, 5 days; nitazoxanide 100 mg kg^−1
[3] = Stability in intestinal S9 fraction; type: in vitro ADME; conditions: mouse
Method in brief: (§1)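 Test compound added to intestinal S9 fraction of each species to start the reaction. Incubated in a shaking water bath at 37 °C, with samples taken at sequential timepoints. Samples quenched with ice-cold acetonitrile and analysed by LC-MS/MS. Half-life calculated from the rate of parent compound depletion.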

HsPI(4)K = HsPI(4)K (Homo sapiens, UniProt Q9UBF8); assay: PI; type: biochemical; conditions: HsPI(4)K IC50, 3 μM ATP
HsPI(4)K, sequence (Q9UBF8 523-816 limits assumed): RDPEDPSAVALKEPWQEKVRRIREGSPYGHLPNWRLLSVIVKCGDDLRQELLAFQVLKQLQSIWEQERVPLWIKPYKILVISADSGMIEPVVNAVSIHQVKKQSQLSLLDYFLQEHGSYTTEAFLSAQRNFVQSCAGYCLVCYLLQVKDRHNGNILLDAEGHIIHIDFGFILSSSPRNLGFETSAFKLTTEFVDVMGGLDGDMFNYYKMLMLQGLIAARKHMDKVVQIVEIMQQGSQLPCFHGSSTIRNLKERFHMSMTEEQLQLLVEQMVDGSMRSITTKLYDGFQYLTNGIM

[4] = Hepatocytes metabolic stability; type: in vitro ADME; conditions: human
Method in brief: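 Test compound was incubated with liver microsomes or hepatocytes of each species, and parent depletion was quantified by LC-MS/MS. From this, in vitro half-life and intrinsic clearance were derived, along with predicted metabolic clearance and hepatic extraction ratio.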

[5] = Stability in intestinal S9 fraction; type: in vitro ADME; conditions: human
Method in brief: as §1

Plasma stability [6] = type: in vitro ADME; conditions: mouse
Method in brief: (§2)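 Test compound was added to plasma and incubated at 37 °C in a shaking water bath, with samples taken at sequential timepoints. Samples were quenched with ice-cold acetonitrile and analysed by LC-MS/MS, and half-life was calculated from the depletion rate.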

[7] = High-throughput equilibrium solubility; type: physicochemical; conditions: pH 6.8, aqueous buffer, thermodynamic from solid
Method in brief: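 Equilibrium solubility was measured by a miniaturized shake-flask method with HPLC quantification.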

CpPI(4)K = target: T1, CpPI(4)K (Cryptosporidium parvum, UniProt Q5CVD3); assay: PI; type: biochemical, C. parvum; conditions: CpPI(4)K IC50, 3 μM ATP
T1 sequence (Q5CVD3 1-1114): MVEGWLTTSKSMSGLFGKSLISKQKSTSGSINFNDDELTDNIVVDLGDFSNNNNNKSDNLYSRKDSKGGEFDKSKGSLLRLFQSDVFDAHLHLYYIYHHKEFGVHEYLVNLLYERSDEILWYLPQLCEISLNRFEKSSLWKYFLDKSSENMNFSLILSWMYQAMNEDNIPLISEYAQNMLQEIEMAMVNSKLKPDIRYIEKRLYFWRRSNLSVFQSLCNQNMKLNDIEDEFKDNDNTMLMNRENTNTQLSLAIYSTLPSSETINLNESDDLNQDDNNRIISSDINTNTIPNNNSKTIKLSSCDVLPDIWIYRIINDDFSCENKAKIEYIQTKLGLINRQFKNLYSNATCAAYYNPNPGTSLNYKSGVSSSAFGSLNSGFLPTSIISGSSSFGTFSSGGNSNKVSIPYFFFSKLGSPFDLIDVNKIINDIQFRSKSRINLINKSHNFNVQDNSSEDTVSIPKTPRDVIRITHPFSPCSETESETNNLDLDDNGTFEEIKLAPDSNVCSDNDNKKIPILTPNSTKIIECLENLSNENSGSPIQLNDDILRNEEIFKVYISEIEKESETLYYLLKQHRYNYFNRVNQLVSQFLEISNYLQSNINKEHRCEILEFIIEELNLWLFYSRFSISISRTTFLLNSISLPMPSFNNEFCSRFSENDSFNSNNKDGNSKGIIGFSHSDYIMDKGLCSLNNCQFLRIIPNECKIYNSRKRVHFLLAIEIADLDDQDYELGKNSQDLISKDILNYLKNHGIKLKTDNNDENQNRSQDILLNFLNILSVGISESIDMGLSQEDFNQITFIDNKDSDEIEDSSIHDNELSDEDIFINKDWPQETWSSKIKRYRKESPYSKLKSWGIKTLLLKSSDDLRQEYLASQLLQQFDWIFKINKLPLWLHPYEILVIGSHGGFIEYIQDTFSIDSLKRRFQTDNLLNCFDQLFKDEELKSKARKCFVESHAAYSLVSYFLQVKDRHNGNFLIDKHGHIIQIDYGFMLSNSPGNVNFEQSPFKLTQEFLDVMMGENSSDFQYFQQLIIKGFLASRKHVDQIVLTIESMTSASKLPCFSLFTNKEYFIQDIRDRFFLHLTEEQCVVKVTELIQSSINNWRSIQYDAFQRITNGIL
Method in brief: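 Enzyme was pre-incubated with compound for 5 min at room temperature. The reaction was started with substrate mix at twice final strength (PI, ATP, Tris-HCl pH 7.5, DTT, 0.05% Triton X-100, MnCl2) and run 50 min at room temperature. ADP was measured by ADP-Glo luminescence. IC50s came from in-plate duplicate 10-point 3-fold dilutions, with DMSO and reference-inhibitor controls. The C. parvum enzymes (wild type and mutants) were full-length proteins expressed from baculovirus in Sf21 cells.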

Plasma stability [8] = type: in vitro ADME; conditions: human
Method in brief: as §2

C. parvum [9] = assay: Cytopathic effect; type: cell-based, Cryptosporidium parvum; conditions: read-out: Cp CPE EC50; C. parvum, HCT-8, 48 h
Method in brief: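 HCT-8 cells were grown at 37 °C, 5% CO2 in RPMI-1640 with 10% heat-inactivated FBS. Oocysts were excysted in 10 mM HCl/HBSS for 10 min at 37 °C, then in 2 mM sodium taurocholate in L-15/UltraCULTURE medium for 5 min. Infected cells were seeded onto pre-spotted compound (10-point, 3-fold dilution; DMSO and reference-inhibitor controls) and incubated 48 h. Cells were then lysed for a viability read-out, and concentration-response curves were fitted.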

Cytotoxicity assay = type: cell-based, human; conditions: human, HepG2 cells (ATCC CRL-10741), HepG2 CC50, 96 h
C. parvum [10] = assay: Time-kill assay, nanoluciferase-expressing C. parvum; type: cell-based, Cryptosporidium parvum
C. parvum [11] = assay: Washout assay, nanoluciferase-expressing C. parvum; type: cell-based, Cryptosporidium parvum; conditions: regardless of the stage of drug exposure
Method in brief: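 HCT-8 cells were grown to ~90% confluence, then infected with 400 nanoluciferase-expressing oocysts per well. Before infection, oocysts were primed for excystation with 10 mM HCl in water (10 min, 37 °C), then 2 mM sodium taurocholate in DPBS with Ca/Mg (10 min, 16 °C). Luminescence was read over time. RLU taken soon after infection served as day 0 and was used to normalize each timepoint.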

half-life [3]	Hepatocytes ER [4]	half-life ([4]; hepatocytes)	half-life [5]	half-life (Plasma stability [6])	solubility [7]	half-life (Plasma stability [8])	EC50 (C. parvum [9])	SMILES	sporozoite invasion (C. parvum [1])	efficacy in the mouse model (C. parvum [2])	IC50 (HsPI(4)K)	IC50 (CpPI(4)K)	CC50 at 96 h (Cytotoxicity assay)	parasiticidal or parasitistatic (C. parvum [10])	washout: cidal activity (C. parvum [11])
								CN(C)C[C@H](O)Cn1c2ccc(Br)cc2c2cc(Br)ccc21 (racemic) [wiskostatin, reference compound]	prevented sporozoite invasion and formation of trophozoites						
1.6 h	95%	4.8 min	3.58 h	< 5 min	37 µM (≈ 20.4 µg/mL)	> 2 h	0.349 ± 0.181 µM	CNC(=O)c1ccc(-c2cnn3ccc(C(=O)N(C[C@H]4CCC(=O)O4)c4ccc(OC(F)(F)F)cc4)cc23)cc1 [Compound 4, (R)-3-(4-(methylcarbamoyl)phenyl)-N-((5-oxotetrahydrofuran-2-yl)methyl)-N-(4-(trifluoromethoxy)phenyl)pyrazolo[1,5-a]pyridine-5-carboxamide]		poor in vivo efficacy	1.38 ± 0.13 µM	0.018 ± 0.011 µM	32.2 µM		
								CC(=O)Oc1ccccc1C(=O)Nc1ncc([N+](=O)[O-])s1 [NTZ, Nitazoxanide, reference compound]		not efficacious	> 30 µM	> 10 µM	34.9 µM	static	not cidal
